Laboratory results from ChEMBL document CHEMBL3414471 (J Med Chem, 2015).
The source made the active and inactive calls. The calls are words filed in the database; no cut-off is given here.

Key:
[1] = target: T1, 5-hydroxytryptamine receptor 2B (Homo sapiens, UniProt P41595); experiment: Agonist activity at human 5-HT2B receptor expressed in HEK293 cells assessed as calcium flux by FLIPR assay relative to 5-HT; format: functional, cell-based
In short: (§1)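 Flp-In-293 cells stably expressing human 5-HT2A, 5-HT2B or 5-HT2C-INI; grown 24–48 h in DMEM/10% dialyzed FBS, plated on poly-L-Lys at 12000 cells/well in 1% dialyzed FBS for 24 h. Loaded 1 h at 37 °C with calcium dye in HBSS, 20 mM Hepes pH 7.40, 2.5 mM probenecid.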

[2] = target: T2, 5-hydroxytryptamine receptor 2C (Homo sapiens) (UniProt P28335); experiment: Agonist activity at human 5-HT2C receptor expressed in HEK293 cells assessed as calcium flux by FLIPR assay relative to 5-HT; format: functional, cell-based; in short: as §1
T2 sequence (whole entry): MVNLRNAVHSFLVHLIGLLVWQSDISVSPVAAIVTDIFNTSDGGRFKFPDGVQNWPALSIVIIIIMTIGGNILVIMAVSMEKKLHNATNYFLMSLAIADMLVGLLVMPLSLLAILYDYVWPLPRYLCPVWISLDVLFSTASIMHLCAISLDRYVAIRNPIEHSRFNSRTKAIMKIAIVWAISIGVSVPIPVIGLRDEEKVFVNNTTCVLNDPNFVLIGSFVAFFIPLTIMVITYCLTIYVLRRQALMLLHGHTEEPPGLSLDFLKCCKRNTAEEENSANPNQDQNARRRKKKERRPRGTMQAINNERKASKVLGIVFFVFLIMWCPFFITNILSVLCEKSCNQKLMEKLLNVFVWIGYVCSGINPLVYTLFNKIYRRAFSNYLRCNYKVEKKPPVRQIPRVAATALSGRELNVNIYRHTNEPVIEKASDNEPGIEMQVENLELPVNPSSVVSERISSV

Homo sapiens = species: Homo sapiens; experiment: Selectivity ratio of EC50 for human 5-HT2B receptor to EC50 for human 5HT2C receptor
[3] = target: T3, 5-hydroxytryptamine receptor 2A (Homo sapiens, UniProt P28223); experiment: Agonist activity at human 5-HT2A receptor expressed in HEK293 cells assessed as calcium flux at 10 uM by FLIPR assay; format: functional, cell-based
In short: (§2)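 Flp-In-293 cells stably expressing human 5-HT2A, 5-HT2B or 5-HT2C-INI, grown in DMEM with 10% dialyzed FBS, then plated for 24 h in 1% dialyzed FBS. Cells were loaded 1 h at 37 °C with calcium dye in Hepes-buffered HBSS, pH 7.40, containing 2.5 mM probenecid. FLIPR read 10 s baseline, then 120 s after drug addition.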

[4] = target: T1, 5-hydroxytryptamine receptor 2B; experiment: Agonist activity at human 5-HT2B receptor expressed in HEK293 cells assessed as calcium flux by FLIPR assay; format: functional, cell-based
[5] = target: T4, 5-hydroxytryptamine receptor 2C (Homo sapiens, UniProt P28335); experiment: Agonist activity at human 5-HT2C receptor expressed in HEK293 cells assessed as calcium flux by FLIPR assay; format: functional, cell-based
T4 sequence (P28335 whole entry): T2 sequence (whole entry)

Salmonella typhimurium [6] = experiment: Mutagenic activity in Salmonella typhimurium TA1537 at 10 to 100 uM by ames test; format: toxicity, organism-based; settings: salmonella enterica subsp. enterica serovar typhimurium
In short: (§3)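 Ames fluctuation test in Salmonella strains TA98, TA100, TA1535 and TA1537, with and without S9, at 10, 50 and 100 µM; scored negative or positive.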

CYP2C19 = CYP2C19 (Homo sapiens, UniProt P33261); experiment: Inhibition of human CYP2C19 using omeprazole as substrate at 10 uM; format: ADME; settings: probe omeprazole
[7] = target: T3, 5-hydroxytryptamine receptor 2A; experiment: Agonist activity at human 5-HT2A receptor expressed in HEK293 cells assessed as calcium flux by FLIPR assay; format: functional, cell-based
[8] = Permeability from basolateral to apical side in human Caco2 cells at pH 7.4; format: ADME, cell-based; settings: caco-2, pH 7.4
In short: (§4)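 Caco-2 monolayer permeability measured A–B and B–A in pH 7.4 buffer, reported as ×10−6 cm/s; A–B/B–A ratio derived from these.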

Salmonella typhimurium [9] = experiment: Mutagenic activity in Salmonella typhimurium TA1535 at 10 to 100 uM by ames test in presence of S9 mixture; format: toxicity, organism-based; settings: salmonella enterica subsp. enterica serovar typhimurium; in short: as §3
CYP3A = CYP3A (Homo sapiens, UniProt P08684+P20815+P24462+Q9HB55); experiment: Inhibition of human CYP3A using midazolam as substrate at 10 uM; format: ADME; settings: probe midazolam
In short: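 Human liver microsomes, test compound at 10 µM, midazolam as CYP3A substrate; percent inhibition reported; run by a contract lab.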

Salmonella typhimurium [10] = experiment: Mutagenic activity in Salmonella typhimurium TA1535 at 10 to 100 uM by ames test; format: toxicity, organism-based; settings: salmonella enterica subsp. enterica serovar typhimurium; in short: as §3
[11] = Plasma concentration in CD1 mouse at 10 mg/kg, ip after 0.5 hrs; format: ADME, organism-based; design: dose 10 mg/kg, route intraperitoneal
In short: (§5)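 CD1 mice received a single 10 mg/kg ip dose formulated in pure water. Brain (ng/g) and plasma (ng/mL) levels were measured at 0.5 and 2 h. Brain/plasma ratio assumed a brain tissue density of 1 g/mL.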

[12] = Plasma concentration in CD1 mouse at 10 mg/kg, ip after 2 hrs; format: ADME, organism-based; design: dose 10 mg/kg, route intraperitoneal; in short: as §5
Salmonella typhimurium [13] = experiment: Mutagenic activity in Salmonella typhimurium TA1537 at 10 to 100 uM by ames test in presence of S9 mixture; format: toxicity, organism-based; settings: salmonella enterica subsp. enterica serovar typhimurium; in short: as §3
Salmonella typhimurium [14] = experiment: Mutagenic activity in Salmonella typhimurium TA100 at 10 to 100 uM by ames test in presence of S9 mixture; format: toxicity, organism-based; settings: salmonella enterica subsp. enterica serovar typhimurium; in short: as §3
[15] = target: T3, 5-hydroxytryptamine receptor 2A; experiment: Agonist activity at human 5-HT2A receptor expressed in HEK293 cells assessed as calcium flux by FLIPR assay relative to 5-HT; format: functional, cell-based; in short: as §1
Salmonella typhimurium [16] = experiment: Mutagenic activity in Salmonella typhimurium TA98 at 10 to 100 uM by ames test in presence of S9 mixture; format: toxicity, organism-based; settings: salmonella enterica subsp. enterica serovar typhimurium; in short: as §3
[17] = Permeability from apical to basolateral side in human Caco2 cells at pH 7.4; format: ADME, cell-based; settings: caco-2, pH 7.4; in short: as §4
Salmonella typhimurium [18] = experiment: Mutagenic activity in Salmonella typhimurium TA100 at 10 to 100 uM by ames test; format: toxicity, organism-based; settings: salmonella enterica subsp. enterica serovar typhimurium; in short: as §3
[19] = Plasma protein binding in human at 10 uM; format: ADME, cell-free
In short: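 Human plasma protein binding determined at 10 µM compound, expressed as % bound.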

[20] = Drug uptake in CD1 mouse brain at 10 mg/kg, ip after 2 hrs; format: ADME, organism-based; design: dose 10 mg/kg, route intraperitoneal; settings: read-out: Drug uptake; in short: as §5
Mus musculus = experiment: Antipsychotic activity in C57BL/6J mouse assessed as reduction of amphetamine-induced locomotor activity at 10 to 20 mg/kg, ip administered 15 mins prior to amphetamine challenge measured for 105 mins by open field test relative to vehicle-treated control; format: functional, organism-based
CYP2B6 = target: T5, CYP2B6 (Homo sapiens, UniProt P20813); experiment: Inhibition of human CYP2B6 using bupropion as substrate at 10 uM; format: ADME; settings: probe bupropion
T5 sequence (P20813 whole entry): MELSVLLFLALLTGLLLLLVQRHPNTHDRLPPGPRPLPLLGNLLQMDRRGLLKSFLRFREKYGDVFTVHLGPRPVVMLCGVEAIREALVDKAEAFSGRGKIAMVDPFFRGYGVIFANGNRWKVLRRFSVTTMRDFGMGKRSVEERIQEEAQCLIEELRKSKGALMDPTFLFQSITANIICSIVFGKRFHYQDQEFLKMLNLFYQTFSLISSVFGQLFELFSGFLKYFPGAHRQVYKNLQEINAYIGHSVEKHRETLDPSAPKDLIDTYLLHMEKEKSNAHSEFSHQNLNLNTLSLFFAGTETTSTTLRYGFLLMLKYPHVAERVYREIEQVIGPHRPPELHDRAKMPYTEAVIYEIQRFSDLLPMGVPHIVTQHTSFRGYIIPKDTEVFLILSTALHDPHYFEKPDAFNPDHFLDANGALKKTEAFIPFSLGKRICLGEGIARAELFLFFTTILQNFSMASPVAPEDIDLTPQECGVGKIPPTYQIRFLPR

CYP2C9 = CYP2C9 (Homo sapiens, UniProt P11712); experiment: Inhibition of human CYP2C9 using diclofenac as substrate at 10 uM; format: ADME; settings: probe diclofenac
Salmonella typhimurium [21] = experiment: Mutagenic activity in Salmonella typhimurium TA98 at 10 to 100 uM by ames test; format: toxicity, organism-based; settings: salmonella enterica subsp. enterica serovar typhimurium; in short: as §3
[22] = Drug uptake in CD1 mouse brain at 10 mg/kg, ip after 0.5 hrs; format: ADME, organism-based; design: dose 10 mg/kg, route intraperitoneal; settings: read-out: Drug uptake; in short: as §5
Liver microsome = experiment: Metabolic stability in human liver microsomes; format: ADME
In short: (§6)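 Incubation with human or CD-1 mouse liver microsomes for 1 h; stability expressed as % parent compound remaining.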

Liver = experiment: Metabolic stability in mouse liver microsomes; format: ADME; in short: as §6
CYP2D6 = CYP2D6 (Homo sapiens, UniProt P10635); experiment: Inhibition of human CYP2D6 using dextromethorphan as substrate at 10 uM; format: ADME; settings: probe dextromethorphan
[23] = target: T1, 5-hydroxytryptamine receptor 2B; experiment: Agonist activity at human 5-HT2B receptor expressed in HEK293 cells assessed as calcium flux at 10 uM by FLIPR assay; format: functional, cell-based; in short: as §2

T3 sequence (P28223 whole entry): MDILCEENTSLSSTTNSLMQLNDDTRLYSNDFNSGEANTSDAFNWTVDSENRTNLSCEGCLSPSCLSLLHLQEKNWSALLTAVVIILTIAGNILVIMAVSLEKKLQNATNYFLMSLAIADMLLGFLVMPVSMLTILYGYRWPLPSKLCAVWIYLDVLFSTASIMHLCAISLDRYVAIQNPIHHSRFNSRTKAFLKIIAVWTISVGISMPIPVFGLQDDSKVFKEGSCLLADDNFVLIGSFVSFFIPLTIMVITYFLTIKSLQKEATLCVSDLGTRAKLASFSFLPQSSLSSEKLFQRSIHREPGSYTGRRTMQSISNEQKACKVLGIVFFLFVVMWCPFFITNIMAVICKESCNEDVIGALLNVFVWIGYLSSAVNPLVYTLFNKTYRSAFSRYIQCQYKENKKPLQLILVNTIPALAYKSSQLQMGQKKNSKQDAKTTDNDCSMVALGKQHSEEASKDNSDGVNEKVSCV
T1 sequence (P41595 whole entry): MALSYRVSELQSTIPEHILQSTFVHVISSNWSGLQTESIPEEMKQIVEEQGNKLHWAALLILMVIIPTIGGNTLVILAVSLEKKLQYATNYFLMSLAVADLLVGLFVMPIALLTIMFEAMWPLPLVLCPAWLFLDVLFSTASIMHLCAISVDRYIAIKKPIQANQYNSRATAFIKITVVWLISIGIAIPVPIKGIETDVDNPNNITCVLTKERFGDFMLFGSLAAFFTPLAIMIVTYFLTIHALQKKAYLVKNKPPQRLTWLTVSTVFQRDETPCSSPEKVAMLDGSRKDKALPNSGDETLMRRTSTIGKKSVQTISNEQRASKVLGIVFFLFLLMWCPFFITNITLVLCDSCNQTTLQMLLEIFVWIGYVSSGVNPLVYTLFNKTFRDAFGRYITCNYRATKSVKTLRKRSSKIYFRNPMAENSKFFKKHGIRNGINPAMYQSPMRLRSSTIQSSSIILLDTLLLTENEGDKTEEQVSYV
CYP2C9, sequence (P11712 whole entry): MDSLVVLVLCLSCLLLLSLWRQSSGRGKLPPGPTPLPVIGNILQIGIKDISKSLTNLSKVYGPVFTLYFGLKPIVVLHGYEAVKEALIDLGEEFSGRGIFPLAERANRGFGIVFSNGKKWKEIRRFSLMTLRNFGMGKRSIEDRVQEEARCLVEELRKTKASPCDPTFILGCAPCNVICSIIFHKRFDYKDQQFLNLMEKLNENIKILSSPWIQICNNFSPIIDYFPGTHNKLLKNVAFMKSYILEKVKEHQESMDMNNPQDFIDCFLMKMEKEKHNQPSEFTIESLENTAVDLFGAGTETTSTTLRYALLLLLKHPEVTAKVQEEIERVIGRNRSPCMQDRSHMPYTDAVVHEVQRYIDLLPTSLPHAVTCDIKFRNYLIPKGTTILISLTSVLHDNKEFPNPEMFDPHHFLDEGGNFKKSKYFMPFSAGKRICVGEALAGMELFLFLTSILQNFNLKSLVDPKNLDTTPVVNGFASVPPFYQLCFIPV
CYP2D6, sequence (P10635 whole entry): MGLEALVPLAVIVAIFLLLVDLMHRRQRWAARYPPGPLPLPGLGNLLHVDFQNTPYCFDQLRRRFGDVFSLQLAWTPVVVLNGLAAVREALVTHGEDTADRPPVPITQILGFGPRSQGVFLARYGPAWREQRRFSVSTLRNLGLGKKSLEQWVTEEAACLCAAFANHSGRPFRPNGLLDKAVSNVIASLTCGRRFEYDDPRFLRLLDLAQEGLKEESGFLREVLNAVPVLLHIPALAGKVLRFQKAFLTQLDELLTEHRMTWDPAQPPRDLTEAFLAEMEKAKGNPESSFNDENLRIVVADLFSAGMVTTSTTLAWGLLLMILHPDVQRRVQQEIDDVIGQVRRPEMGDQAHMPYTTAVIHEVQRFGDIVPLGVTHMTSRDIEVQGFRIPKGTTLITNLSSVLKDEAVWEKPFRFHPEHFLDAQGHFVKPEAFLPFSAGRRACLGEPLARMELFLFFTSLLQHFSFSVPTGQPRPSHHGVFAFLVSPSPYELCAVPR
CYP2C19, sequence (P33261 whole entry): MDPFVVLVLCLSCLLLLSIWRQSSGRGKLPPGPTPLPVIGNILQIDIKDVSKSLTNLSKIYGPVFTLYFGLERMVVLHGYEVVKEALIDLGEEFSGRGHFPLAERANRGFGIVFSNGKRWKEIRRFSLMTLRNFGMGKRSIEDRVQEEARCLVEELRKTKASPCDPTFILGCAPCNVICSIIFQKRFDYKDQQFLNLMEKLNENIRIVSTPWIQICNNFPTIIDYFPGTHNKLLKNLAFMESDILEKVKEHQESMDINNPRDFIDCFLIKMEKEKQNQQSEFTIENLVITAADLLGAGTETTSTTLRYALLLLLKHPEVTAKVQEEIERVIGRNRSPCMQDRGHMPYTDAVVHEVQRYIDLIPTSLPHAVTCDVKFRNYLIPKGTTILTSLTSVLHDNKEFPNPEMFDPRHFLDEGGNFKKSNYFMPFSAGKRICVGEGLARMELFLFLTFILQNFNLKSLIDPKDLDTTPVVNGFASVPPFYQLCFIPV

## CCCOc1ccc(Cl)cc1[C@H]1C[C@@H]1CN
[1]
  Emax: 25%
[2]
  Emax: 72%
Homo sapiens
  Ratio EC50: 33
[3]
  Activity: inactive
[4]
  EC50: 3440 nM
[5]
  EC50: 103 nM

## Cl.NC[C@H]1C[C@@H]1c1cc(Cl)ccc1OCCF
Salmonella typhimurium [6]
  Activity: Non-toxic
CYP2C19
  inhibition at 10 µM: 21%
[7]
  EC50: 1480 nM
[8]
  permeability: 17.5 ×10⁻⁶ cm/s
Salmonella typhimurium [9]
  Activity: Non-toxic
CYP3A
  inhibition at 10 µM: 22%
Salmonella typhimurium [10]
  Activity: Non-toxic
[11]
  concentration at 0.5 h: 1200 ng/mL
[12]
  concentration at 2 h: 874 ng/mL
[1]
  Emax: 31%
Salmonella typhimurium [13]
  Activity: Non-toxic
Salmonella typhimurium [14]
  Activity: Non-toxic
[15]
  Emax: 35%
[2]
  Emax: 86%
Salmonella typhimurium [16]
  Activity: Non-toxic
[17]
  permeability: 35.5 ×10⁻⁶ cm/s
Salmonella typhimurium [18]
  Activity: Non-toxic
[19]
  PPB: 57%
[20]
  concentration at 2 h: 13400 ng/g
Mus musculus
  Activity: Active
CYP2B6
  inhibition at 10 µM: 58%
CYP2C9
  inhibition at 10 µM: 33%
Salmonella typhimurium [21]
  Activity: Non-toxic
[4]
  EC50: 632 nM
[22]
  concentration at 0.5 h: 12800 ng/g
Liver microsome
  Stability: 95%
Liver
  Stability: 74%
[5]
  EC50: 32 nM
CYP2D6
  inhibition at 10 µM: 79%

## COCCOc1ccc(Cl)cc1[C@H]1C[C@@H]1CN
[23]
  Activity: inactive
[2]
  Emax: 8%
[3]
  Activity: inactive
[5]
  EC50: 183 nM

## C=C(F)COc1ccc(F)cc1[C@@H]1C[C@H]1CN
[23]
  Activity: inactive
[2]
  Emax: 62%
[3]
  Activity: inactive
[5]
  EC50: 985 nM
